Active and inactive are the calls of the source. The rule behind the calls is not given here.
Experiments:
Glutamate NMDA receptor [1] = assay: Antagonist activity at NMDA receptor in rat cerebellar granule neurons assessed as inhibition of NMDA-induced increase in intracellular calcium level by fluorometric assay; assay type: functional, cell-based
Procedure, shortened: (§1)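 Primary cerebellar granule neuron cultures on poly-L-lysine-coated glass coverslips, used after 7–14 days in vitro. Cells loaded with 6 µM Fura-2 AM for 45 min, then read fluorometrically in Locke-Hepes buffer at 37 °C under mild agitation. Cumulative increasing compound concentrations added after glutamate (100 µM, with 10 µM glycine) or NMDA challenge. Inhibition percentages fitted by variable-slope non-linear regression. At least three experiments on three culture batches.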

Glutamate NMDA receptor [2] = assay: Antagonist activity at NMDA receptor in rat cerebellar granule neurons assessed as inhibition of glutamate-induced increase in intracellular calcium level by fluorometric assay; assay type: functional, cell-based; procedure, shortened: as §1
Trypanosoma brucei [3] = assay: Trypanocidal activity against Trypanosoma brucei 427 bloodstream form assessed as decrease in cell density at 5 ug/mL after 48 hrs by hemocytometry; assay type: functional, organism-based
Mus musculus [4] = organism: Mus musculus; assay: Inhibition of MAO in mouse cortex at 50 uM by tube luminometry
Procedure, shortened: (§2)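 MAO-Glo luminescent assay of non-specific MAO activity. Enzyme source was a crude mitochondrial preparation from NIH Swiss mouse cortex. Compounds tested at 10 and 50 µM.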

Mus musculus [5] = organism: Mus musculus; assay: Inhibition of MAO in mouse cortex at 10 uM by tube luminometry; procedure, shortened: as §2
Trypanosoma brucei [6] = assay: Trypanocidal activity against Trypanosoma brucei 427 bloodstream form assessed as decrease in cell density after 48 hrs by hemocytometry; assay type: functional, organism-based; details: Trypanosoma brucei, 427, 48 h
Procedure, shortened: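 Bloodstream-form T. brucei strain 427 kept at 37 °C in modified Iscove's medium, pH 7.4. Parasites grown 48 h across a range of drug concentrations, starting at 0.5 × 10⁴ cells/mL. Densities counted by hemocytometer and expressed as percent of control growth to derive IC50 and IC90. Performed in triplicate.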

Trypanosoma brucei [7] = assay: Ratio of compound to amantadine activity against Trypanosoma brucei 427 bloodstream form; assay type: functional

Row | SMILES | IC50 (Glutamate NMDA receptor [1]) | IC50 (Glutamate NMDA receptor [2]) | Activity (Trypanosoma brucei [3]) | inhibition (Mus musculus [4]) | inhibition (Mus musculus [5]) | IC50 (Trypanosoma brucei [6]) | IC90 (Trypanosoma brucei [6]) | Ratio (Trypanosoma brucei [7])
1 | c1ccc(CCNC23CC4CC(CC(C2)c2ccccc24)O3)cc1 | > 200 µM | > 500 µM | inactive |  |  |  |  | 
2 | CN(Cc1ccccc1)C12CC3CC(CC(C1)c1ccccc13)O2 | > 200 µM | > 500 µM | inactive |  |  |  |  | 
3 | C#CCN(CC#C)C12CC3CC(CC(C1)c1ccccc13)O2 | > 200 µM | > 500 µM | inactive | inactive | inactive |  |  | 
4 | C#CCN(CC#C)C12CC3CC(CC)(CC(C1)c1ccccc13)O2 | > 200 µM | > 500 µM |  | inactive | inactive | 14.6 µM | 24.1 µM | >=10
5 | c1ccc2c(c1)C1CC3CC2CC(N2CCCCC2)(C1)O3 | 30 µM | 168 µM |  |  |  |  |  | 
6 | CNC12CC3CC(CC(C1)c1ccccc13)O2 | 6 µM | 28 µM | inactive |  |  |  |  | 
7 | CN(C)C12CC3CC(CC(C1)c1ccccc13)O2 | 3.8 µM | 39 µM | inactive |  |  |  |  | 
8 | c1ccc(CNC23CC4CC(CC(C2)c2ccccc24)O3)cc1 | > 200 µM | > 500 µM | inactive |  |  |  |  | 
9 | CC12CC3CC(N)(CC(C1)c1ccccc13)O2 | 98 µM | 167 µM | inactive |  |  |  |  | 
10 | CN(C)C12CC3CC(C)(CC(C1)c1ccccc13)O2 | 3.9 µM | 7.7 µM | inactive |  |  |  |  | 
11 | C#CCNC12CC3CC(CC)(CC(C1)c1ccccc13)O2 | > 200 µM | > 500 µM |  | inactive | inactive | 15.2 µM | 25.6 µM | >=10
12 | C#CCNC12CC3CC(CC(C1)c1ccccc13)O2 | 34 µM | 115 µM | inactive | inactive | inactive |  |  | 
13 | c1ccc(CN(Cc2ccccc2)C23CC4CC(CC(C2)c2ccccc24)O3)cc1 | > 200 µM | > 500 µM | inactive |  |  |  |  | 
14 | CCN(CC)C12CC3CC(C)(CC(C1)c1ccccc13)O2 | 7.7 µM | 22 µM | inactive |  |  |  |  | 
15 | NC12CC3CC(CC(C1)c1ccccc13)O2 | 35 µM | 408 µM | inactive |  |  |  |  | 
16 | CC12CC3CC(C)(C1)CC(N)(C3)C2 [MEMANTINE] |  |  |  |  |  | 13.8 µM | 21.4 µM | 
17 | NC(=O)CNC12CC3CC(CC(C1)c1ccccc13)O2 | > 200 µM | > 500 µM | inactive | inactive | inactive |  |  | 
18 | CCN(CC)C12CC3CC(CC(C1)c1ccccc13)O2 | 14 µM | 96 µM |  |  |  |  |  | 
19 | CCC12CC3CC(N)(CC(C1)c1ccccc13)O2 | > 200 µM | > 500 µM | inactive |  |  |  |  | 
20 | C#CCN(C)[C@H](C)Cc1ccccc1 |  |  |  |  | 85.5% |  |  | 
21 | CC(N)C12CC3CC(CC(C3)C1)C2 (stereo not given) [RIMANTADINE] |  |  |  |  |  |  | 14 µM | 
22 | CCC12CC3CC(NCc4ccccc4)(CC(C1)c1ccccc13)O2 | > 200 µM | > 500 µM |  |  |  | 13.9 µM | 19.9 µM | >=10
